Source: ChEMBL document CHEMBL1143582, “Discovery of the alpha7 nicotinic acetylcholine receptor agonists. (R)-3'-(5-Chlorothiophen-2-yl)spiro-1-azabicyclo[2.2.2]octane-3,5'-[1',3']oxazolidin-2'-one as a novel, potent, selective, and orally bioavailable ligand” (J Med Chem, 2005)

What was measured:
[1] = target: T1, Neuronal acetylcholine receptor subunit alpha-7 (Rattus norvegicus, UniProt Q05941); experiment: (§1) Inhibition of [125I]alpha-bungarotoxin binding to rat nicotinic acetylcholine receptor alpha7
T1 sequence (Q05941 whole entry): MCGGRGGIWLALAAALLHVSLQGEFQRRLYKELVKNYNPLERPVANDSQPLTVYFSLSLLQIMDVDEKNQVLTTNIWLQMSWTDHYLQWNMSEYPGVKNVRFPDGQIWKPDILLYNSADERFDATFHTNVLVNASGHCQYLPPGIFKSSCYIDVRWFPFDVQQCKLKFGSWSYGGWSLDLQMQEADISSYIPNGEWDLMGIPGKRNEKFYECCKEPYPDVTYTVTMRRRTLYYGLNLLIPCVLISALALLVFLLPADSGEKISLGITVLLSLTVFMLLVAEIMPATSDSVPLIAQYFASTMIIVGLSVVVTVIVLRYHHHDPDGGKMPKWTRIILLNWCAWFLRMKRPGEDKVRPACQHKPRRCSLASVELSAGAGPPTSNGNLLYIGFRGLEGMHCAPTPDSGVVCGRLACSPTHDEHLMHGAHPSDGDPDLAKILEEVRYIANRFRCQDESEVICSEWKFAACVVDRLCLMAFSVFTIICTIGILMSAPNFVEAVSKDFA

[2] = target: T1, Neuronal acetylcholine receptor subunit alpha-7; experiment: as §1; remark: listed apart in the source
Procedure, shortened: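 Membranes from Wistar rat hippocampus made by sucrose homogenisation and differential centrifugation, then resuspended in 118 mM NaCl, 4.8 mM KCl, 2.5 mM CaCl2, 1.2 mM MgCl2, 20 mM Na-HEPES pH 7.5. Incubated with [125I]-α-bungarotoxin plus compounds, 37 °C, 3 h. Bound label collected by filtration. Nonspecific binding defined with 100 µM (−)-nicotine.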

[3] = Oral bioavailability of compound after peroral dosing of 1.0 mg/kg in rats (N=4); assay type: ADME, organism-based; settings: rat, in vivo, read-out: BA
[4] = Maximum plasma concentration after peroral dosing of 10.0 mg/kg in rats (N=4); assay type: ADME, organism-based; design: dose 10 mg/kg, route oral; settings: rat, po
Procedure, shortened: (§2)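 Rats (N=4) given a single oral dose; plasma sampled over 24 h. AUC0-24h estimated from the plasma concentration-time curve and Cmax taken as the peak plasma level. Reported as mean ± SD.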

[5] = Area under plasma concentration time curve 24 hours after peroral dosing of 10.0 mg/kg (AUC) in rats (N=4); assay type: ADME, organism-based; design: dose 10 mg/kg, route oral; settings: rat, po; procedure, shortened: as §2
[6] = Brain permeability is determined by ratio of concentration of compound in brain to that of in plasma (CB/CP) 2 hrs after oral dosing of 10.0 mg/kg (N=3); assay type: ADME, organism-based; design: dose 10 mg/kg, route oral; settings: rat, read-out: Permeability
Procedure, shortened: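 Rats (N=3) given a single 10 mg/kg oral dose. Brain and plasma concentrations measured 2 h after dosing, and the brain/plasma ratio (CB/CP) calculated. Reported as mean ± SD.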

[7] = Inhibition of [125I]alpha-bungarotoxin binding to nicotinic acetylcholine receptor […]-delta-gamma from BC3H1 cells; assay type: cell-based, Mus musculus; settings: bc3h-1
Procedure, shortened: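 BC3H1 muscle cells grown in DMEM with 4 mM L-glutamine and 20% FBS. Membranes from confluent cells washed in HEPES-buffered saline, pH 7.5. Incubated with [125I]-α-bungarotoxin plus compounds, 37 °C, 3 h, then filtered. Nonspecific binding defined with […].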

[8] = target: Neuronal acetylcholine receptor; alpha4/beta2 (Rattus norvegicus, UniProt P09483+P12390); experiment: Inhibition of [3H]cytisine binding to nicotinic acetylcholine receptor alpha4-beta2 from rat cerebral cortex; assay type: tissue-based
Chain of Neuronal acetylcholine receptor; alpha4/beta2 (P09483 whole entry): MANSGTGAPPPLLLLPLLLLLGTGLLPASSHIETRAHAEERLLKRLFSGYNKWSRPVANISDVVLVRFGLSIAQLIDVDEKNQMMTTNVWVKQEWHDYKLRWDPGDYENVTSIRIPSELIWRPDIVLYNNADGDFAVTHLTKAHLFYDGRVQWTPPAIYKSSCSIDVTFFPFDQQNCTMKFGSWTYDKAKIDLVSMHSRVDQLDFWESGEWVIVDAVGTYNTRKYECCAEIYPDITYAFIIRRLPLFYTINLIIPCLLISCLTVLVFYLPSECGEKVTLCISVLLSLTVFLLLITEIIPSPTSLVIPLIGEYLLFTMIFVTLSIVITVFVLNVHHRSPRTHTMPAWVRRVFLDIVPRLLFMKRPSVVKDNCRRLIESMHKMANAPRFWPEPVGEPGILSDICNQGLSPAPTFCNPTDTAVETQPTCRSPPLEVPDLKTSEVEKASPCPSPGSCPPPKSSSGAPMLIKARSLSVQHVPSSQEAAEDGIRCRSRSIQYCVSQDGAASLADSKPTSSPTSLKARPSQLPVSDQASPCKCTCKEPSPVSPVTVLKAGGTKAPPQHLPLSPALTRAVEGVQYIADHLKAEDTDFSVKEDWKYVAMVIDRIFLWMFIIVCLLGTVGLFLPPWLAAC
Chain of Neuronal acetylcholine receptor; alpha4/beta2 (P12390 whole entry): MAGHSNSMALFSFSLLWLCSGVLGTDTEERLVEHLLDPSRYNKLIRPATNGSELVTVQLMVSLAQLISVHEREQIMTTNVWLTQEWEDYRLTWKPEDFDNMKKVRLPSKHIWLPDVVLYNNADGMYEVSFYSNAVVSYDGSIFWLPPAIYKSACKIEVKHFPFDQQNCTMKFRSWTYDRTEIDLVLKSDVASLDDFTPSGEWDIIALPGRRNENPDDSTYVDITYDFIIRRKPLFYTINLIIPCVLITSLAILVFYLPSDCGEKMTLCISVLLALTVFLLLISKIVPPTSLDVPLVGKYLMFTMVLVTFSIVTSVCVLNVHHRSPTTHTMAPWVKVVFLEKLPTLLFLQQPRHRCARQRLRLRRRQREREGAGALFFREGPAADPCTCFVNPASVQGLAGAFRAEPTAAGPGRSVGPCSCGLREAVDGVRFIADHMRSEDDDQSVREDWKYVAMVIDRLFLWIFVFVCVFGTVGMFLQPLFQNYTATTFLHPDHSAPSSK
Procedure, shortened: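 Wistar rat cerebral cortex membranes in 120 mM NaCl, 2.5 mM KCl, 1 mM CaCl2, 1 mM MgCl2, 50 mM Tris-HCl pH 7.4. Incubated with [3H]cytisine plus compounds, 4 °C, 75 min. Filtered and counted by liquid scintillation. Nonspecific binding defined with 100 µM (−)-nicotine.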

[9] = Maximum plasma concentration after peroral dosing of 1.0 mg/kg in rats (N=4); assay type: ADME, organism-based; design: dose 1 mg/kg, route oral; settings: rat, po; procedure, shortened: as §2
[10] = Oral bioavailability of compound after peroral dosing of 10.0 mg/kg in rats (N=4); assay type: ADME, organism-based; settings: rat, in vivo, read-out: BA
[11] = Area under plasma concentration time curve 24 hours after peroral dosing of 1.0 mg/kg (AUC) in rats (N=4); assay type: ADME, organism-based; design: dose 1 mg/kg, route oral; settings: rat, po; procedure, shortened: as §2
[12] = Brain permeability is determined by ratio of concentration of compound in brain to that of in plasma (CB/CP) 1 hr after subcutaneous dosing of 1.0 mg/kg (N=3); assay type: ADME, organism-based; design: dose 1 mg/kg, route subcutaneous; settings: rat, sc, read-out: Permeability
Procedure, shortened: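 Rats (N=3) given a single 1 mg/kg sc dose. Brain and plasma concentrations measured 1 h later, and the brain/plasma ratio (CB/CP) calculated. Reported as mean ± SD.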

[13] = Half-life of plasma concentration after intravenous dosing of 1 mg/kg in rats (N=4); settings: rat

| SMILES | Ki [1] | IC50 [2] | also measured |
| --- | --- | --- | --- |
| c1ccc2sc(CO[C@@H]3CN4CCC3CC4)cc2c1 | 13 nM | – | – |
| O=C1O[C@]2(CN3CCC2CC3)CN1c1nc2ccccc2s1 | 430 nM | – | – |
| O=C1O[C@]2(CN3CCC2CC3)CN1c1nc2ccccc2o1 | – | > 1000 nM | – |
| N#Cc1ccc(N2C[C@@]3(CN4CCC3CC4)OC2=O)s1 | 85 nM | – | – |
| O=C1O[C@]2(CN3CCC2CC3)CN1c1cc2ccccc2o1 | 370 nM | – | – |
| O=C1OC2(CN3CCC2CC3)CN1c1ccccc1 (stereo unspecified) | – | > 1000 nM | – |
| CC(C)c1ccc(N2C[C@@]3(CN4CCC3CC4)OC2=O)s1 | 65 nM | – | – |
| O=C1O[C@]2(CN3CCC2CC3)CN1c1ccsc1 | – | > 1000 nM | – |
| O=C1O[C@]2(CN3CCC2CC3)CN1c1ccc(Br)s1 | 4 nM | – | – |
| Cc1cc(N2C[C@@]3(CN4CCC3CC4)OC2=O)sc1C | – | > 1000 nM | – |
| Cc1ccc(N2C[C@@]3(CN4CCC3CC4)OC2=O)s1 | 12 nM | – | – |
| CC(O)c1ccc(N2C[C@@]3(CN4CCC3CC4)OC2=O)s1 (stereo partly specified) | 145 nM | – | – |
| O=C1O[C@]2(CN3CCC2CC3)CN1c1cc2ccccc2s1 | 75 nM | – | – |
| Cc1csc(N2C[C@@]3(CN4CCC3CC4)OC2=O)c1 | – | > 1000 nM | – |
| O=C1O[C@@]2(CN3CCC2CC3)CN1c1cc2ccccc2s1 | – | > 1000 nM | – |
| O=C1O[C@]2(CN3CCC2CC3)CN1c1ccc2ccccc2c1 | 31 nM | – | – |
| O=C1O[C@]2(CN3CCC2CC3)CN1c1ccc(Cl)s1 | 9 nM | – | bioavailability [3]: 52%; Cmax [4]: 997 ng/mL; AUC at 24 h [5]: 4640 ng·h/mL; Kp at 2 h [6]: 59; IC50 [7]: > 10000 nM; Ki [8]: 1800 nM; Cmax [9]: 56 ng/mL; bioavailability [10]: 108%; AUC at 24 h [11]: 224 ng·h/mL |
| O=C1NC[C@@]2(CN3CCC2CC3)O1 | – | – | Cmax [4]: 1580 ng/mL; AUC at 24 h [5]: 5390 ng·h/mL; IC50 [7]: > 10000 nM; Kp at 1 h [12]: 0.76; bioavailability [10]: 103% |
| O=C1O[C@]2(CN3CCC2CC3)CN1c1ccccn1 | – | > 1000 nM | – |
| O=C1O[C@@]2(CN3CCC2CC3)CN1c1ccc2ccccc2c1 | 205 nM | – | – |
| O=C1O[C@]2(CN3CCC2CC3)CN1c1cccs1 | 80 nM | – | – |
| CCc1ccc(N2C[C@@]3(CN4CCC3CC4)OC2=O)s1 | 21 nM | – | – |
| CC(=O)c1ccc(N2C[C@@]3(CN4CCC3CC4)OC2=O)s1 | 190 nM | – | – |
| Cc1ccsc1N1C[C@@]2(CN3CCC2CC3)OC1=O | – | > 1000 nM | – |
| O=C(CC1CN2CCC1CC2)c1cc2ccccc2s1 (single isomer, unassigned; (+)) | 65 nM | – | – |
| COc1ccc(/C=C2\CCCN=C2c2cccnc2)c(OC)c1 [GTS-21] | 220 nM | – | Cmax [4]: 138 ng/mL; AUC at 24 h [5]: 453 ng·h/mL; Kp at 2 h [6]: < 0.3; IC50 [7]: > 10000 nM; Ki [8]: 84 nM; bioavailability [10]: 14%; half-life [13]: 28.2 min |
